# Data taken from paper PMC5116011 (The Journal of antibiotics, 2016).
# Read-outs that look alike come from different tables or passages of the source.
# Key:
# P. vulgaris ATCC 33420 = assay: MIC, microbroth dilution in Mueller-Hinton broth; format: cell-based; conditions: Proteus vulgaris, ATCC33420, read-out: MIC PV
# S. pyogenes ATCC700294 = assay: MIC, microbroth dilution in Mueller-Hinton broth; format: cell-based; conditions: Streptococcus pyogenes, ATCC700294, read-out: MIC SPy
# Method in brief: (§1)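 CLSI broth microdilution in cation-adjusted Mueller-Hinton broth. Inocula were grown from MH agar colonies in MH broth, with a final inoculum of 10^5 CFU/ml. Test compound final range was 200–0.2 µg/ml, incubated 37°C for 18–20 h. MIC was the lowest concentration preventing visible growth. Runs were at least duplicate, and the mean MIC was reported.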
# [1] = tested on: E. coli BW25113 ΔtolC derivative JW5503-1; assay: MIC, microbroth dilution in Mueller-Hinton broth; format: cell-based, Escherichia coli; conditions: for MIC: Escherichia coli
# B. subtilis ATCC23857 = assay: MIC, microbroth dilution in Mueller-Hinton broth; format: cell-based; conditions: Bacillus subtilis, ATCC23857, read-out: MIC BS
# Method in brief: as §1
# E. faecalis ATCC33186 = assay: MIC, microbroth dilution in Mueller-Hinton broth; format: cell-based; conditions: Enterococcus faecalis, ATCC33186, read-out: MIC EF
# Method in brief: as §1
# P. aeruginosa PA01 = assay: MIC, microbroth dilution in Mueller-Hinton broth; format: cell-based, Pseudomonas aeruginosa; conditions: for MIC PA MH+BP/CCCP / MIC PA +: P. aeruginosa PA01; for MIC PA MH+BP/CCCP: MH broth with 30 µg/ml 2,2′-bipyridyl and 50 µg/ml CCCP; for MIC PA +: with clavulanic acid (6µg/ml); for MIC: Pseudomonas aeruginosa
# [2] = tested on: E. coli ATCC 35218 (Low-level TEM-1); assay: MIC with and without clavulanic acid; format: cell-based
# Method in brief: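 Mueller-Hinton broth microdilution per CLSI, run in parallel without and with the β-lactamase inhibitor clavulanic acid (6 µg/ml). MH-broth-grown inoculum was at 10^5 CFU/ml final, with test compound at 200–0.2 µg/ml final. Incubation was 37°C, 18–20 h, and the visible-growth endpoint was read. At least duplicate determinations; the mean MIC was reported.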
# [3] = tested on: S. aureus -ATCC29213 (MSSA); assay: MIC, microbroth dilution in Mueller-Hinton broth; format: cell-based; conditions: Staphylococcus aureus, read-out: MIC MSSA
# Method in brief: as §1
# E. coli BW25113 = assay: MIC, microbroth dilution in Mueller-Hinton broth; format: cell-based, Escherichia coli; conditions: for MIC EC MH+BP/CCCP: MH broth with 30 µg/ml 2,2′-bipyridyl and 50 µg/ml CCCP; for MIC EC +: with clavulanic acid (6µg/ml); for MIC: Escherichia coli, BW25113, read-out: MIC EC, E. coli BW25113
# S. aureus NRS 70 (MRSA) = assay: MIC, microbroth dilution in Mueller-Hinton broth; format: cell-based; conditions: Staphylococcus aureus, MRSA|NRS70, read-out: MIC MRSA
# Method in brief: as §1
# P. mirabilis ATCC 25933 = assay: MIC, microbroth dilution in Mueller-Hinton broth; format: cell-based; conditions: Proteus mirabilis, ATCC25933, read-out: MIC PM
# S. pneumoniae R6 = assay: MIC, microbroth dilution in Mueller-Hinton broth; format: cell-based; conditions: Streptococcus pneumoniae, R6, read-out: MIC SP
# Method in brief: as §1
# B. anthracis sterne = assay: microbe, parasite or virus in culture; format: cell-based; conditions: Bacillus anthracis, read-out: MIC BA
# [4] = tested on: E. coli BW25113 ΔampC derivative JW4111-2; format: cell-based, Escherichia coli
# [5] = BW25113, read-out: MIC ECΔtolC MH
# [6] = BW25113, read-out: MIC ECΔtolC MH+BP
smiles,measurement,setting,value
CC1(C)SC2C(NC(=O)C(NC(=O)C3=C(O)C(Cc4ccccc4)NC3=O)c3ccccc3)C(=O)N2C1C(=O)O (centres unmarked) [Compound 2781],MIC,P. vulgaris ATCC 33420,6.25 µg/mL
same,MIC,S. pyogenes ATCC700294,0.39 µg/mL
same,MIC,"[1]; BW25113, read-out: MIC ECΔtolC",3.13 µg/mL
same,MIC,[1]; [5],3.13 µg/mL
same,MIC,[1]; [6],3.13 µg/mL
same,MIC ECΔtolC MH+BP/CCCP,[1],1.56 µg/mL
same,MIC ECΔtolC MH+CCCP,[1],1.56 µg/mL
same,MIC,B. subtilis ATCC23857,0.78 µg/mL
same,MIC,E. faecalis ATCC33186,25 µg/mL
same,MIC PA MH+BP/CCCP,P. aeruginosa PA01,1.56 µg/mL
same,MIC PA +,P. aeruginosa PA01,3.13 µg/mL
same,MIC,"P. aeruginosa PA01; PA01, read-out: MIC PA",12.5 µg/mL
same,MIC,"P. aeruginosa PA01; PA01, read-out: MIC PA MH",12.5 µg/mL
same,MIC,"P. aeruginosa PA01; PA01, read-out: MIC PA MH+BP",6.25 µg/mL
same,MIC,"P. aeruginosa PA01; PA01, read-out: MIC PA MH+CCCP",3.13 µg/mL
same,MIC,"P. aeruginosa PA01; PA01, read-out: MIC PA −",12.5 µg/mL
same,MIC,"[2]; Escherichia coli, ATCC35218, read-out: MIC ATCC 35218 (Low-level TEM-1) - CLV",> 200 µg/mL
same,MIC ATCC 35218 (Low-level TEM-1) + CLV,[2]; with clavulanic acid (6 µg/ml),25 µg/mL
same,MIC,[3],< 0.2 µg/mL
same,MIC EC MH+BP/CCCP,E. coli BW25113; E. coli BW25113,3.13 µg/mL
same,MIC EC +,E. coli BW25113; E. coli BW25113,6.25 µg/mL
same,MIC,E. coli BW25113; Mueller-Hinton broth (Table 2),100 µg/mL
same,MIC,S. aureus NRS 70 (MRSA),25 µg/mL
same,MIC,P. mirabilis ATCC 25933,3.13 µg/mL
same,MIC,S. pneumoniae R6,< 0.2 µg/mL
same,MIC,B. anthracis sterne,3.13 µg/mL
same,MIC,"[4]; Escherichia coli, BW25113, read-out: MIC ECΔampC −",6.25 µg/mL
same,MIC ECΔampC +,[4],3.13 µg/mL
CC1(C)SC2C(NC(=O)C(NC(=O)C3=C(O)C(Cc4ccc(O)cc4)NC3=O)c3ccccc3)C(=O)N2C1C(=O)O (centres unmarked) [Compound 2918],MIC,P. vulgaris ATCC 33420,6.25 µg/mL
same,MIC,S. pyogenes ATCC700294,1.56 µg/mL
same,MIC,"[1]; BW25113, read-out: MIC ECΔtolC",6.25 µg/mL
same,MIC,[1]; [5],1.56 µg/mL
same,MIC,[1]; [6],1.56 µg/mL
same,MIC ECΔtolC MH+BP/CCCP,[1],0.78 µg/mL
same,MIC ECΔtolC MH+CCCP,[1],0.78 µg/mL
same,MIC,B. subtilis ATCC23857,3.13 µg/mL
same,MIC,E. faecalis ATCC33186,25 µg/mL
same,MIC PA MH+BP/CCCP,P. aeruginosa PA01,6.25 µg/mL
same,MIC PA +,P. aeruginosa PA01,6.25 µg/mL
same,MIC,"P. aeruginosa PA01; PA01, read-out: MIC PA",50 µg/mL
same,MIC,"P. aeruginosa PA01; PA01, read-out: MIC PA MH",50 µg/mL
same,MIC,"P. aeruginosa PA01; PA01, read-out: MIC PA MH+BP",25 µg/mL
same,MIC,"P. aeruginosa PA01; PA01, read-out: MIC PA MH+CCCP",6.25 µg/mL
same,MIC,[3],0.78 µg/mL
same,MIC EC MH+BP/CCCP,E. coli BW25113; E. coli BW25113,6.25 µg/mL
same,MIC EC,"E. coli BW25113; E. coli BW25113, Mueller-Hinton broth (Table 2)",6.25 µg/mL
same,MIC EC +,E. coli BW25113; E. coli BW25113,12.5 µg/mL
same,MIC,E. coli BW25113; Mueller-Hinton broth (Table 2),6.25 to 12.5 µg/mL
same,MIC,S. aureus NRS 70 (MRSA),50 µg/mL
same,MIC,P. mirabilis ATCC 25933,6.25 µg/mL
same,MIC,S. pneumoniae R6,0.39 µg/mL
same,MIC,B. anthracis sterne,6.25 µg/mL
same,MIC ECΔampC +,[4],6.25 µg/mL
